Reference: ChEMBL document CHEMBL1208685, “Synthesis, antiproliferative activity and inhibition of tubulin polymerization by anthracenone-based oxime derivatives” (Eur J Med Chem, 2010)
pIC50: −log10 of the molar value.

What was measured:
K562 = test: Cell growth inhibition of human K562 cells after 48 hrs; type: functional, cell-based; details: K562, 48 h
Outline: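 K562 human chronic myelogenous leukemia cells cultured in Quantum 263 medium with streptomycin and penicillin G at 37 °C, 5% CO2. Seeded at 2 × 10⁵ cells/mL, exposed 48 h to compounds in DMSO/methanol 1:1 (vehicle 0.5%). Cells counted in Neubauer chamber and expressed as % of untreated control. Triplicate wells, three experiments. IC50 by nonlinear regression.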

Tubulin (Sus scrofa) = test: Inhibition of tubulin polymerization using porcine brain microtubule protein

O=C1c2ccccc2C(=NO)c2ccccc21
pIC50 (K562): 5.52

COc1cccc2c1C(=O)c1c(OC)cccc1C2=NO
pIC50 (K562): 6.05

O=C1c2cccc(Cl)c2/C(=N/O)c2cccc(Cl)c21
pIC50 (K562): 5.80

O=C1c2cccc(Cl)c2/C(=N\O)c2cccc(Cl)c21
pIC50 (K562): 5.80

O=C1c2c(Cl)cccc2C(=NO)c2cccc(Cl)c21
pIC50 (K562): < 5.05

COc1ccc(C(=O)ON=C2c3ccccc3C(=O)c3ccccc32)cc1
pIC50 (K562): 5.52
pIC50 (Tubulin (Sus scrofa)): < 5.00

COc1cc(C(=O)ON=C2c3ccccc3C(=O)c3ccccc32)cc(OC)c1OC
pIC50 (K562): < 4.92

COc1ccc(C(=O)O/N=C2\c3cccc(Cl)c3C(=O)c3cccc(Cl)c32)cc1
pIC50 (K562): 4.92
pIC50 (Tubulin (Sus scrofa)): < 5.00

COc1cc(C(=O)O/N=C2\c3cccc(Cl)c3C(=O)c3cccc(Cl)c32)cc(OC)c1OC
pIC50 (K562): < 4.85

COc1ccc(C(=O)ON=C2c3cccc(Cl)c3C(=O)c3c(Cl)cccc32)cc1
pIC50 (K562): < 4.92

COc1ccc(C(=O)ON=C2c3ccccc3C(=O)c3ccccc32)cc1O
pIC50 (K562): 5.70

COc1cc(C(=O)ON=C2c3ccccc3C(=O)c3ccccc32)ccc1O
pIC50 (K562): 5.52

COc1ccc(S(=O)(=O)ON=C2c3ccccc3C(=O)c3ccccc32)cc1
pIC50 (K562): 5.52
pIC50 (Tubulin (Sus scrofa)): < 5.00

COc1ccc(S(=O)(=O)O/N=C2\c3cccc(Cl)c3C(=O)c3cccc(Cl)c32)cc1
pIC50 (K562): < 4.92

O=C1c2ccccc2C(=NOCc2ccccc2)c2ccccc21
pIC50 (K562): 5.15

COc1ccc(CON=C2c3ccccc3C(=O)c3ccccc32)cc1
pIC50 (K562): 6.43
pIC50 (Tubulin (Sus scrofa)): 5.98

COc1cc(CON=C2c3ccccc3C(=O)c3ccccc32)cc(OC)c1OC
pIC50 (K562): < 4.92

COc1ccc(CON=C2c3ccccc3C(=O)c3ccccc32)cc1O
pIC50 (K562): 6.96
pIC50 (Tubulin (Sus scrofa)): 5.84

O=C1c2ccccc2C(=NOCc2ccc(Cl)cc2)c2ccccc21
pIC50 (K562): 5.00

O=C1c2ccccc2C(=NOCc2ccc([N+](=O)[O-])cc2)c2ccccc21
pIC50 (K562): < 4.96

COc1ccc(CO/N=C2\c3cccc(Cl)c3C(=O)c3cccc(Cl)c32)cc1
pIC50 (K562): < 4.92
pIC50 (Tubulin (Sus scrofa)): < 5.00

COc1cc(CO/N=C2\c3cccc(Cl)c3C(=O)c3cccc(Cl)c32)cc(OC)c1OC
pIC50 (K562): < 4.85

COc1ccc(CON=C2c3cccc(Cl)c3C(=O)c3c(Cl)cccc32)cc1
pIC50 (K562): < 4.92

COc1ccc(CON=C2c3cccc(OC)c3C(=O)c3c(OC)cccc32)cc1
pIC50 (K562): 5.47
pIC50 (Tubulin (Sus scrofa)): < 5.00

COc1ccc(CON=C2c3cccc(OC)c3C(=O)c3c(OC)cccc32)cc1O
pIC50 (K562): 5.62
pIC50 (Tubulin (Sus scrofa)): < 5.00
